Measurements from different studies.
Target: Megakaryocyte-associated tyrosine-protein kinase (MATK, Homo sapiens, UniProt P42679)
Residues used in one study (P42679 1-507): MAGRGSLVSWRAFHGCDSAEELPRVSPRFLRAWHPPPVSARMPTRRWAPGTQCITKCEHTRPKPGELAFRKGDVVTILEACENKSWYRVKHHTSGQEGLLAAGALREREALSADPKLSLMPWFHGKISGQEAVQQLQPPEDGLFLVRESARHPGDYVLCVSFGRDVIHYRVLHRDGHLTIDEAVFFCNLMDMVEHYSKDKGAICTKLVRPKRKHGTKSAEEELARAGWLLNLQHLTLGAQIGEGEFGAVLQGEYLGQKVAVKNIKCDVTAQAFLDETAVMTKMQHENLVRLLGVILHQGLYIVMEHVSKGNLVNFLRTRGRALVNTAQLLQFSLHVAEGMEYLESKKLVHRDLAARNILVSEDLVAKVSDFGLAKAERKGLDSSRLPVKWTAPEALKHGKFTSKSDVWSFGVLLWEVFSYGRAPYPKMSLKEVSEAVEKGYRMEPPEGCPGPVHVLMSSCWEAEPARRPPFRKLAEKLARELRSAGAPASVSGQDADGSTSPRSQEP

CN(c1nccc(-c2cnn3ncccc23)n1)C1CC1 — remaining binding (binding; 1 µM): 100%
CO[C@@H](C)c1c(Nc2ccc([C@@H](N(C)C(=O)C3CCS(=O)(=O)CC3)C(F)(F)F)cc2)cnc2cc(Cl)nn12 — remaining binding (cell-free assay; competition with immobilised ligand; 1 µM): 98%
N[C@H]1CCN(c2nccc(-c3cnn4ncccc34)n2)C1 — remaining binding (binding; 1 µM): 100%
COc1cnc(Nc2cccc(S(N)(=O)=O)c2)nc1N1CCN(c2ccccc2)C(=O)C1 — remaining binding (binding; competition with immobilised ligand; 1 µM): 79%
O=C(Nc1cnc(Oc2ccc(F)cc2)nc1)N1CCc2ncccc2[C@@H]1c1ccc(F)cc1 — remaining binding (cell-free assay; competition with immobilised ligand; 1 µM): 80%
F[C@@H]1CCN(c2nccc(-c3cnn4ncccc34)n2)C1 — remaining binding (binding; 1 µM): 80%
Cc1cc(NC(=O)c2cccc(S(F)(F)(F)(F)F)c2)cc(-n2ccn3nc(-c4cccnc4)cc23)c1 — remaining binding (cell-free assay; competition with immobilised ligand; 1 µM): 100%
CN(C)c1nccc(-c2cnc3ncccn23)n1 — remaining binding (binding; 1 µM): 50%
COc1ncc2cc3ccccc3nc2c1C#N — remaining binding (cell-free assay; competition with immobilised ligand; 5 µM): 100%
CNCc1ccccc1-c1csc([C@@H](C)Nc2nc(C)nc3cc(OC)c(OC)cc23)c1 — remaining binding (cell-free assay; competition with immobilised ligand; 1 µM): 57%
O=C(c1ccc(Nc2ncc(Cl)c(-c3ccc(Cl)s3)n2)cc1)N1CCC(N2CCCC2)CC1 — remaining binding (binding; competition with immobilised ligand; 1 µM): 50%
CCCOc1ccc([C@@H]2[C@@H](C(=O)O)[C@H](c3ccc4c(c3)OCO4)CN2CC(=O)Nc2c(CC)cccc2CC)cc1 — remaining binding (cell-free assay; competition with immobilised ligand; 1 µM): 90%
C[C@H]1CCN(c2nccc(-c3cnn4ncccc34)n2)C1 — remaining binding (binding; 1 µM): 90%
O=C(c1ccc(Nc2nccc(-c3cc4ccccc4s3)n2)cc1)N1CCC(N2CCCC2)CC1 — remaining binding (binding; competition with immobilised ligand; 1 µM): 67%
O=C1CCc2cc(Nc3cc(OC4CCOCC4)c([N+](=O)[O-])cc3Cl)ccc2N1 — remaining binding (cell-free assay; competition with immobilised ligand; 1 µM): 100%
O=C(NCCCN1CCOCC1)c1ccc(Nc2ncc(Cl)c(-c3ccc(Cl)s3)n2)cc1 — remaining binding (binding; competition with immobilised ligand; 1 µM): 48%
c1cnn2ncc(-c3ccnc(N4CCC45COC5)n3)c2c1 — remaining binding (binding; 1 µM): 87%
COc1cnc(Nc2cccc(S(N)(=O)=O)c2)nc1N1CCN(c2ccccc2)CC1 — remaining binding (binding; competition with immobilised ligand; 1 µM): 57%
O=C(Nc1c[nH]nc1C(=O)NC1CCNCC1)c1cc(F)cc(F)c1 — remaining binding (binding; competition with immobilised ligand; 1 µM): 84%
Nc1ncc2c(n1)-c1c([nH]c3ccc(C#CC4CC4)cc13)CCCC2 — remaining binding (binding; competition with immobilised ligand; 1 µM): 100%
